Source: ChEMBL document CHEMBL6114987, “Identification of the first-in-class dual inhibitor targeting BAG3 and HSP70 proteins to disrupt multiple chaperone pathways” (Eur J Med Chem, 2025)
Each block holds one compound with its values, some of them ahead of it. Activity calls are given as the source filed them. No cut-off for these calls is given here.

Key:
[1] = tested on: HeLa; experiment: Cytotoxicity against human HeLa cells assessed as mortality rate at 10 to 50 uM incubated for 72 hrs by MTT assay relative to control; format: functional; settings: dose 10-50 µM
How it was run: (§1)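 MTT reduction assay. Cells grown in DMEM/high glucose with 10 % FBS, 2 mM glutamine and penicillin/streptomycin at 37 °C, 5 % CO2. HeLa seeded at 3.5×10^3 and HaCaT at 5.0×10^3 cells/well, in triplicate. After 24 h attachment, compounds added at 10 and 50 μM for 72 h. Controls: 0.1 % DMSO (negative) and 10 % DMSO (positive). MTT added for 3 h at 37 °C, formazan dissolved in DMF/SDS (pH 4.5), absorbance read at 570 nm. Three independent experiments.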

[2] = tested on: HaCaT; experiment: Cytotoxicity against human HaCaT cells assessed as mortality rate at 50 uM incubated for 72 hrs by MTT assay relative to control; format: toxicity, cell-based; how it was run: as §1
[3] = biological target: T1, BAG family molecular chaperone regulator 3 (Homo sapiens, UniProt O95817); experiment: Binding affinity to full length recombinant human BAG3 assessed as dissociation constant by SPR analysis
[4] = tested on: HeLa; experiment: Induction of cell cycle arrest in human HeLa cells assessed as increase in hypodiploid nuclei incubated for 72 hrs by PI staining based flow cytometry analysis; format: functional; settings: dose 1-10 µM
How it was run: (§2)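 HeLa cells (1×10^5/well) adhered 24 h, then treated 72 h with 10, 25 and 50 μM (reference inhibitor 1, 5, 10 μM), with 0.1 % DMSO negative and 10 % positive controls. Dead and live cells pooled, stained with 50 mg/L PI in 0.1 % citrate/0.1 % Triton X-100 for 30 min at 4 °C in the dark. Sub-G0/G1 percentage measured by flow cytometry, debris gated out.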

[5] = (§3) Binding affinity to recombinant human HSP70 assessed as dissociation constant by SPR analysis
How it was run: (§4)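 HSP70 amine-coupled on CM5 chip from 0.045 µg µl⁻¹ in 10 mM acetate pH 4.5, density 20 kRU, with unmodified reference surface. Compounds from 10 mM DMSO stocks diluted 1:20 in PBS-P (final 5.0 % DMSO), 10 concentrations by 1:2 dilution spanning 0–100 µM. Run at 25 °C, 20 µL/min, 90 s association, 400 s dissociation; KD reported ± SD.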

[6] = species: Homo sapiens; experiment: Inhibition of Hsp70 (unknown origin) ATPase activity assessed as residual activity at 50 uM by ATPase activity incubated for 1 hr by ADP-glo assay relative to control
How it was run: (§5)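 HSP70 ATPase assay by ADP-Glo. HSP70 plus HSP40 pre-incubated with compound for 30 min at RT, then ATP added and reacted 1 h at 30 °C with 1 % DMSO final. ADP-Glo reagent added for 1 h, then detection reagent for 20 min, and luminescence read. Activity scaled between no-compound (100 %) and no-HSP70 (0 %) wells; run in duplicates.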

[7] = species: Homo sapiens; experiment: Inhibition of Hsp70 (unknown origin) ATPase activity assessed as residual activity at 10 uM by ATPase activity incubated for 1 hr by ADP-glo assay relative to control; how it was run: as §5
[8] = tested on: HeLa; experiment: Cytotoxicity against human HeLa cells assessed as cell viability incubated for 72 hrs by MTT assay
[9] = tested on: HeLa; experiment: Induction of apoptosis in human HeLa cells assessed as increase in apoptotic cells at 50 uM incubated for 72 hrs by Annexin V-FITC/PI staining based flow cytometry analysis relative to control; format: functional
How it was run: (§6)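 HeLa cells (2×10^4) incubated 72 h at 20–50 μM. Stained with Annexin V-FITC and PI for 15 min at RT, then analysed by flow cytometry. Reported as percentage of live, apoptotic and necrotic cells versus control, mean ± SD of three independent experiments.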

[10] = tested on: HeLa; experiment: Upregulation of p21 expression in human HeLa cells incubated for 72 hrs by flow cytometry analysis; format: functional, cell-based; settings: dose 10-50 µM
How it was run: (§7)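 HeLa cells (2.5×10^5/well) treated 24 h after seeding for 72 h at 10, 25, 50 μM (reference inhibitor 10 μM) or 0.1 % DMSO. Fixed in 1 % formaldehyde (20 min, 4 °C), permeabilized with 0.1 % Triton, stained with anti-caspase 3, anti-caspase 9 or anti-p21 plus secondary antibodies. Read by flow cytometry as percentage of positive cells.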

[11] = tested on: HaCaT; experiment: Cytotoxicity against human HaCaT cells at 10 to 50 uM incubated for 72 hrs by MTT assay; format: toxicity, cell-based; settings: dose 10-50 µM
How it was run: (§8)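 HaCaT keratinocytes seeded at 5.0×10^3 cells/well in triplicate and allowed to attach for 24 h. Exposed to 10 and 50 μM for 24, 48 or 72 h with 0.1 % DMSO control, then read by MTT reduction (3 h, 37 °C) with absorbance at 570 nm.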

[12] = tested on: HeLa; experiment: Induction of apoptosis in human HeLa cells assessed as increase in apoptotic cells at 30 uM incubated for 72 hrs by Annexin V-FITC/PI staining based flow cytometry analysis relative to control; format: functional; how it was run: as §6
[13] = tested on: HeLa; experiment: Downregulation of FOXM1 expression in human HeLa cells at 50 uM incubated for 72 hrs by Western blot analysis; format: functional, cell-based
[14] = tested on: HeLa; experiment: Induction of apoptosis in human HeLa cells assessed as increase in caspase 9 expression incubated for 72 hrs by flow cytometry analysis; format: functional, cell-based; settings: dose 10-50 µM; how it was run: as §7
[15] = tested on: HeLa; experiment: Induction of cell cycle arrest in human HeLa cells assessed as increase in hypodiploid nuclei at 10 to 50 uM incubated for 72 hrs by PI staining based flow cytometry analysis; format: functional; settings: dose 10-50 µM; how it was run: as §2
[16] = tested on: HeLa; experiment: Downregulation of FOXM1 expression in human HeLa cells incubated for 72 hrs by Western blot analysis; format: functional, cell-based
How it was run: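 HeLa cells treated 72 h at 30 and 15 μM. Lysates (30 μg protein) separated on 10 % SDS-PAGE and blotted with anti-FOXM1 (1:500), β-tubulin as loading control. Detection by ECL, quantified by densitometry.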

[17] = tested on: HeLa; experiment: Induction of apoptosis in human HeLa cells assessed as increase in apoptotic cells incubated for 72 hrs by Annexin V-FITC/PI staining based flow cytometry analysis; format: functional, cell-based; settings: dose 20-50 µM; how it was run: as §6
[18] = tested on: HaCaT; experiment: Cytotoxicity against human HaCaT cells at 10 to 50 uM incubated for 48 hrs by MTT assay; format: toxicity, cell-based; settings: dose 10-50 µM; how it was run: as §8
[19] = tested on: HaCaT; experiment: Cytotoxicity against human HaCaT cells assessed as mortality at 10 to 50 uM incubated for 72 hrs by MTT assay; format: toxicity, cell-based; settings: dose 10-50 µM
[20] = tested on: HeLa; experiment: Induction of apoptosis in human HeLa cells assessed as increase in apoptotic cells at 20 uM incubated for 72 hrs by Annexin V-FITC/PI staining based flow cytometry analysis relative to control; format: functional; how it was run: as §6
[21] = tested on: HaCaT; experiment: Cytotoxicity against human HaCaT cells at 10 to 50 uM incubated for 24 hrs by MTT assay; format: toxicity, cell-based; settings: dose 10-50 µM; how it was run: as §8
[22] = tested on: HeLa; experiment: Induction of apoptosis in human HeLa cells assessed as increase in caspase 3 expression incubated for 72 hrs by flow cytometry analysis; format: functional, cell-based; settings: dose 10-50 µM; how it was run: as §7
[23] = Solubility of compound; format: physicochemical
[24] = tested on: A-375; experiment: Cytotoxicity against human A-375 cells assessed as cell viability incubated for 72 hrs by MTT assay; format: functional, cell-based; settings: A-375, 72 h
[25] = species: Homo sapiens; experiment: as §3; how it was run: as §4
[26] = tested on: A549; experiment: Cytotoxicity against human A549 cells assessed as cell viability incubated for 72 hrs by MTT assay; format: functional, cell-based; settings: A549, 72 h
[27] = biological target: T1, BAG family molecular chaperone regulator 3; experiment: Binding affinity to recombinant human BAG3 domain assessed as dissociation constant by SPR analysis

T1 sequence (O95817 whole entry): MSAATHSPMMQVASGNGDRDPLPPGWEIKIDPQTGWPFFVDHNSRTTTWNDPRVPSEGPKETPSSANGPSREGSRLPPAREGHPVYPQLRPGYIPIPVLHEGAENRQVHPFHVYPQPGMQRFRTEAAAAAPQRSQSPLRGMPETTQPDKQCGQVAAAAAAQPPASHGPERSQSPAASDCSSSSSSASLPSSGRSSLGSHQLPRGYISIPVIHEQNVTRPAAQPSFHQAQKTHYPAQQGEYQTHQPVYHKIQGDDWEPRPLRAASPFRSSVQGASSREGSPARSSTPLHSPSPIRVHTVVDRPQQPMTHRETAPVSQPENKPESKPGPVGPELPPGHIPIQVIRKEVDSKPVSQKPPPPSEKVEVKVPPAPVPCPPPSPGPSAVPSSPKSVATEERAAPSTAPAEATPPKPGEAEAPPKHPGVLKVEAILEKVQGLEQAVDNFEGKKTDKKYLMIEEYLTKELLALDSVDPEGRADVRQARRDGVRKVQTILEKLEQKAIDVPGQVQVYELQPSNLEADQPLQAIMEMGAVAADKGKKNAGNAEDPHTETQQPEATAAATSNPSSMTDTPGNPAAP

Compound: CCCCNC(=O)C(c1ccc2cn[nH]c2c1)N(CC(C)CC)C(=O)Cn1cc(-c2cc(C)ccc2C)nn1 (stereo not given)
mortality [1]: 70%
mortality [2]: 60%

Compound: CCCCNC(=O)C(c1ccccc1Br)N(C(=O)Cn1cc(CCC(C)C)nn1)c1ccc(Cl)cc1 (stereo not given)
Activity [3]: inactive

Compound: CCCCNC(=O)C(c1ccccc1Br)N(Cc1ccccc1)C(=O)Cn1cc(CCC(C)C)nn1 (stereo not given)
Activity [3]: inactive

Compound: CCCCNC(=O)C(c1c[nH]c(=O)[nH]c1=O)N(CC(C)CC)C(=O)Cn1cc(-c2cc(C)c(C)cc2C)nn1 (stereo not given)
IC50 [8]: 49.5 µM
mortality [1]: 70%
Kd [5]: 33.8 µM
Activity [9]: 26.2%
Activity [10]: Dose-dependent-effect
Activity [11]: Non-toxic
Activity [12]: 23%
Activity [13]: inactive
Activity [14]: Dose-dependent-effect
Activity [6]: 40%
Activity [15]: Active
Activity [16]: Dose-dependent-effect
Activity [17]: Dose-dependent-effect
Activity [18]: Non-toxic
Activity [19]: Non-toxic
Activity [7]: 20%
Activity [20]: 18.6%
Activity [21]: Non-toxic
Activity [22]: Dose-dependent-effect

Compound: CCOC(=O)CN1C(=O)S/C(=C\c2ccc(O)c(O)c2)C1=O
IC50 [8]: > 50 µM
IC50 [24]: 16.6 µM
Activity [25]: inactive
IC50 [26]: 32.3 µM

Compound: CCCCNC(=O)C(c1ccc(Cl)nc1)N(CC(C)CC)C(=O)Cn1cc(C(C)(O)c2ccc(F)cc2)nn1 (stereo not given)
Activity [3]: inactive
Kd [27]: Not_determined

Now from value to compound, other results behind:

Activity [3]: inactive
Compound: CCCCNC(=O)C(c1cc(O)ccc1Br)N(CC(C)CC)C(=O)Cn1cc(-c2cccc(OC)c2)nn1 (stereo not given)

Kd [5]: 41 µM
Activity [3]: inactive
Activity [6]: 43%
Activity [7]: 30%
Compound: CCn1c(=O)/c(=C2\Sc3ccccc3N2C)s/c1=C\c1cccc[n+]1C
Activity [4]: Dose-dependent-effect

Activity [3]: inactive
Compound: CCCCNC(=O)C(c1ccccc1Br)N(Cc1ccccc1)C(=O)Cn1cc(-c2ccccc2)nn1 (stereo not given)

Activity [3]: inactive
Compound: CCCCNC(=O)C(c1ccccc1Br)N(CC(C)CC)C(=O)Cn1cc(CCC(C)C)nn1 (stereo not given)

solubility [23]: Insoluble
Compound: CCCCNC(=O)C(c1ccc(C(F)(F)F)cc1)N(CCC)C(=O)Cn1cc(-c2cccc(C)c2)nn1 (stereo not given)

Activity [3]: inactive
Compound: CCCCNC(=O)C(c1c(Br)ccnc1Cl)N(CC(C)CC)C(=O)Cn1cc(-c2cccc(O)c2)nn1 (stereo not given)

Activity [3]: inactive
Compound: Cc1ccc(S(=O)(=O)CNC(=O)C(c2ccccc2Br)N(Cc2ccccc2)C(=O)Cn2cc(-c3ccccc3)nn2)cc1 (stereo not given)
